Assay results pooled from the literature.
Each line is one published result; the experiments were not run side by side.
Observed: binding
Tumor necrosis factor receptor superfamily member 9: Tumor necrosis factor receptor superfamily member 9 (Homo sapiens, UniProt Q07011)
MET: Hepatocyte growth factor receptor (MET, Homo sapiens, UniProt P08581)
USP7: Ubiquitin carboxyl-terminal hydrolase 7 (USP7, Homo sapiens, UniProt Q93009)

| SMILES | target | test | conditions | Kd |
| --- | --- | --- | --- | --- |
| CCCC[C@@H]1NC(=O)[C@H](Cc2ccc(O)cc2)NC(=O)[C@@H]2CCCN2C(=O)[C@H](CC(=O)O)NC(=O)[C@H](C)NC(=O)[C@H](Cc2ccccc2)NC(=O)[C@@H]2CSCCC(=O)N3CN(CN(C3)C(=O)CCSC[C@@H](C(N)=O)NC1=O)C(=O)CCSCCC(=O)N[C@@H](CC(C)(C)C)C(=O)N1CCC[C@H]1C(=O)N[C@@H](CCC(=O)O)C(=O)N[C@H](CCCCNC(=O)CCc1cn(CCOCCOCCOCCOCCOCCC(=O)N[C@H]3CSCCC(=O)N4CN5CN(C4)C(=O)CCSC[C@H](NC(=O)[C@@H](CC(=O)O)NC(=O)[C@H](Cc4cccc6ccccc46)NC(=O)[C@@H]4CCCN4C3=O)C(=O)N[C@@H](CCSC)C(=O)N[C@@H](CCCCNC(=N)N)C(=O)N[C@@H](CC(=O)O)C(=O)N[C@@H](Cc3c[nH]c4ccccc34)C(=O)N[C@@H](CO)C(=O)N[C@@H]([C@@H](C)O)C(=O)N3CCC[C@H]3C(=O)N3C[C@H](O)C[C@H]3C(=O)N[C@@H](Cc3c[nH]c4ccccc34)C(=O)N[C@H](C(N)=O)CSCCC5=O)nn1)C(=O)N1CCC[C@H]1C(=O)N[C@@H](Cc1ccc(O)cc1)C(=O)N2 | Tumor necrosis factor receptor superfamily member 9 | SPR | – | 12 nM |
| CCCCC/C=C\C/C=C\C/C=C\C/C=C\CCCC(=O)O | Nuclear receptor subfamily 4 group A member 2 (Homo sapiens, UniProt P43354) | fluorescence | – | 58000 nM |
| CCCC[C@@H]1NC(=O)[C@H](Cc2ccc(O)cc2)NC(=O)[C@@H]2CCCN2C(=O)[C@H](CC(=O)O)NC(=O)[C@H](C)NC(=O)[C@H](Cc2ccccc2)NC(=O)[C@@H]2CSCCC(=O)N3CN(CN(C3)C(=O)CCSC[C@@H](C(=O)N[C@@H](C)C(N)=O)NC1=O)C(=O)CCSC[C@H](NC(C)=O)C(=O)N[C@@H](CC(C)(C)C)C(=O)N1CCC[C@H]1C(=O)N[C@@H](CCC(=O)O)C(=O)N[C@H](CCCCNC(=O)CCc1cn(CCOCCOCCOCCOCCOCCC(=O)N[C@H]3CSCCC(=O)N4CN5CN(C4)C(=O)CCSC[C@H](NC(=O)CNC(=O)[C@H](Cc4ccccc4)NC(=O)[C@@H]4CCCN4C3=O)C(=O)N[C@@H](CCSC)C(=O)N[C@@H](CCCCNC(=N)N)C(=O)N[C@@H](CC(=O)O)C(=O)N[C@@H](Cc3c[nH]c4ccccc34)C(=O)N[C@@H](CO)C(=O)N[C@@H]([C@@H](C)O)C(=O)N3CCC[C@H]3C(=O)N3C[C@H](O)C[C@H]3C(=O)N[C@@H](Cc3c[nH]c4ccccc34)C(=O)N[C@H](C(N)=O)CSCCC5=O)nn1)C(=O)N1CCC[C@H]1C(=O)N[C@@H](Cc1ccc(O)cc1)C(=O)N2 | Tumor necrosis factor receptor superfamily member 9 | SPR | – | 3.7 nM |
| CC(c1ccccc1)n1cc(-c2ccccn2)c(=O)[nH]c1=O (stereo not shown) | MET | – | – | 5010 nM |
| CC[C@H](C)[C@H](NC(=O)[C@H](CC(C)C)NC(=O)CNC(=O)[C@@H](N)CCCCN)C(=O)N[C@@H](CC(=O)O)C(=O)N[C@@H](Cc1ccc(O)cc1)C(=O)N[C@@H](Cc1ccc(O)cc1)C(=O)N[C@@H](CC(C)C)C(=O)N[C@@H](CCSC)C(=O)N1CCC[C@H]1C(=O)N[C@@H](CO)C(=O)N[C@@H](CC(C)C)C(=O)N[C@@H](CO)C(=O)N[C@H](C(=O)N[C@H](C(=O)N[C@@H](CO)C(=O)N[C@@H](CCCNC(=N)N)C(=O)N[C@@H](CO)C(=O)NCC(=O)N[C@@H](CCCCN)C(=O)O)[C@@H](C)O)[C@@H](C)O | USP7 | ITC | pH 8 | 25900 nM |
| CC(c1ccccc1Cl)n1cc(-c2cc(F)cc(F)c2)c(=O)[nH]c1=O (stereo not shown) | MET | – | – | 39800 nM |
| CN1CN(c2ccccc2)C2(CCN(CCCC(=O)c3ccc(F)cc3)CC2)C1=O | D(2) dopamine receptor (Drd2, Rattus norvegicus, UniProt P61169) | radioligand | cell membranes | 0.09 nM |
| CC[C@H](C)[C@H](NC(=O)[C@H](CCC(=O)O)NC(=O)[C@H](CCC(=O)O)NC(=O)[C@H](CCC(N)=O)NC(=O)[C@@H](NC(=O)[C@@H](N)CC(=O)O)[C@@H](C)CC)C(=O)N[C@@H](CC(C)C)C(=O)N[C@@H](CO)C(=O)NCC(=O)N[C@@H](CCCCN)C(=O)N[C@@H](CO)C(=O)O | USP7 | ITC | pH 8 | 424000 nM |
| CC(c1ccccc1)n1cc(-c2cc(F)cc3c(C#N)n[nH]c23)c(=O)[nH]c1=O (stereo not shown) | MET | – | – | 79.4 nM |
| CCCC[C@@H]1NC(=O)[C@H](Cc2ccc(O)cc2)NC(=O)[C@@H]2CCCN2C(=O)[C@H](CC(=O)O)NC(=O)[C@H](C)NC(=O)[C@H](Cc2ccccc2)NC(=O)[C@@H]2CSCCC(=O)N3CN(CN(C3)C(=O)CCSC[C@H](NC(C)=O)C(=O)N[C@@H](CC(C)(C)C)C(=O)N3CCC[C@H]3C(=O)N[C@@H](CCC(=O)O)C(=O)N[C@H](CCCCNC(=O)CCc3cn(CCOCCOCCOCCOCCOCCC(=O)N[C@H]4CSCCC(=O)N5CN6CN(C5)C(=O)CCSC[C@H](NC(=O)[C@@H](CC(=O)O)NC(=O)[C@H](Cc5cccc7ccccc57)NC(=O)[C@@H]5CCCN5C4=O)C(=O)N[C@@H](CCSC)C(=O)N[C@@H](CCCCNC(=N)N)C(=O)N[C@@H](CC(=O)O)C(=O)N[C@@H](Cc4c[nH]c5ccccc45)C(=O)N[C@@H](CO)C(=O)N[C@@H]([C@@H](C)O)C(=O)N4CCC[C@H]4C(=O)N4C[C@H](O)C[C@H]4C(=O)N[C@@H](Cc4c[nH]c5ccccc45)C(=O)N[C@H](C(N)=O)CSCCC6=O)nn3)C(=O)N3CCC[C@H]3C(=O)N[C@@H](Cc3ccc(O)cc3)C(=O)N2)C(=O)CCSCCNC1=O | Tumor necrosis factor receptor superfamily member 9 | SPR | – | 30 nM |
